Experimental data: PMC4021529 (British Journal of Cancer, 2014)
“Also recorded” adds a separate entry of the source.

Experiments:
Adverse events = format: in vivo, human; conditions: for drug-related anaemia, incidence / drug-related leukopenia, incidence / drug-related neutropenia, incidence / drug-related thrombocytopenia, incidence: all doses
advanced solid tumours = assay: Objective tumour response; format: in vivo, human; conditions: for median PFS: all dose groups
Method in brief: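 Patients with advanced solid tumours at two Taiwanese sites. Test compound given as a 2-h IV infusion on day 1 (schedule A) or days 1 and 8 (schedule B), every 3 weeks. CT or MRI at baseline and at the end of every other course, assessed by RECIST 1.0. PFS estimated by Kaplan–Meier.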

[1] = schedule A, total (n=32), irrespective of relatedness
[2] = schedule B, 50 mg (n=4), irrespective of relatedness
[3] = schedule B, 100 mg (n=4), irrespective of relatedness
[4] = schedule B, 150 mg (n=16), irrespective of relatedness
[5] = schedule B, 200 mg (n=3), irrespective of relatedness
[6] = schedule B, total (n=27), irrespective of relatedness

CC[C@@H]1C(=O)N(C)c2cnc(Nc3ccc(C(=O)N[C@H]4CC[C@H](N5CCN(CC6CC6)CC5)CC4)cc3OC)nc2N1C(C)C [volasertib]
drug-related anaemia, incidence (Adverse events; schedule A): 40.6%
drug-related leukopenia, incidence (Adverse events; schedule A): 56.3%
drug-related neutropenia, incidence (Adverse events; schedule A): 56.3%
drug-related thrombocytopenia, incidence (Adverse events; schedule A): 62.5%
Abdominal pain grade 3, number of patients (Adverse events; [1]): 3 (9.4) n (%)
Anaemia grade 3, number of patients (Adverse events; [1]): 8 (25.0) n (%)
Anaemia grade 4, number of patients (Adverse events; [1]): 4 (12.5) n (%)
Fatigue grade 3, number of patients (Adverse events; [1]): 2 (6.3) n (%)
Febrile neutropenia grade 3, number of patients (Adverse events; [1]): 2 (6.3) n (%)
Febrile neutropenia grade 4, number of patients (Adverse events; [1]): 1 (3.1) n (%)
Hypokalaemia grade 3, number of patients (Adverse events; [1]): 1 (3.1) n (%)
Ileus grade 3, number of patients (Adverse events; [1]): 1 (3.1) n (%)
Infection grade 3, number of patients (Adverse events; [1]): 1 (3.1) n (%)
Leukopenia grade 3, number of patients (Adverse events; [1]): 9 (28.1) n (%)
Leukopenia grade 4, number of patients (Adverse events; [1]): 1 (3.1) n (%)
Neutropenia grade 3, number of patients (Adverse events; [1]): 6 (18.8) n (%)
Neutropenia grade 4, number of patients (Adverse events; [1]): 10 (31.3) n (%)
Pain grade 3, number of patients (Adverse events; [1]): 1 (3.1) n (%)
Thrombocytopenia grade 3, number of patients (Adverse events; [1]): 10 (31.3) n (%)
Thrombocytopenia grade 4, number of patients (Adverse events; [1]): 5 (15.6) n (%)
Upper GI haemorrhage grade 3, number of patients (Adverse events; [1]): 1 (3.1) n (%)
Anaemia grade 3, number of patients (Adverse events; [2]): 1 n
Infection grade 3, number of patients (Adverse events; [2]): 1 n
Dyspnoea grade 3, number of patients (Adverse events; [3]): 1 n
Hypokalaemia grade 3, number of patients (Adverse events; [3]): 1 n
Abdominal pain grade 3, number of patients (Adverse events; [4]): 2 n
Anaemia grade 3, number of patients (Adverse events; [4]): 1 n
Anaemia grade 4, number of patients (Adverse events; [4]): 2 n
Dizziness grade 3, number of patients (Adverse events; [4]): 1 n
Fatigue grade 3, number of patients (Adverse events; [4]): 1 n
Leukopenia grade 3, number of patients (Adverse events; [4]): 1 n
Neutropenia grade 3, number of patients (Adverse events; [4]): 2 n
Neutropenia grade 4, number of patients (Adverse events; [4]): 1 n
Pain grade 3, number of patients (Adverse events; [4]): 2 n
Rash grade 3, number of patients (Adverse events; [4]): 1 n
Upper GI haemorrhage grade 3, number of patients (Adverse events; [4]): 1 n
Vomiting grade 3, number of patients (Adverse events; [4]): 1 n
Abdominal distension grade 3, number of patients (Adverse events; [5]): 1 n
Anaemia grade 3, number of patients (Adverse events; [5]): 2 n
Decreased appetite grade 3, number of patients (Adverse events; [5]): 1 n
Fatigue grade 3, number of patients (Adverse events; [5]): 1 n
Febrile neutropenia grade 3, number of patients (Adverse events; [5]): 1 n
Hypokalaemia grade 3, number of patients (Adverse events; [5]): 1 n
Ileus grade 3, number of patients (Adverse events; [5]): 2 n
Infection grade 3, number of patients (Adverse events; [5]): 1 n
Leukopenia grade 4, number of patients (Adverse events; [5]): 1 n
Neutropenia grade 4, number of patients (Adverse events; [5]): 2 n
Thrombocytopenia grade 3, number of patients (Adverse events; [5]): 2 n
Upper GI haemorrhage grade 3, number of patients (Adverse events; [5]): 1 n
drug-related anaemia, incidence (Adverse events; schedule B): 18.5%
drug-related leukopenia, incidence (Adverse events; schedule B): 33.3%
drug-related neutropenia, incidence (Adverse events; schedule B): 33.3%
drug-related thrombocytopenia, incidence (Adverse events; schedule B): 14.8%
Abdominal distension grade 3, number of patients (Adverse events; [6]): 1 (3.7) n (%)
Abdominal pain grade 3, number of patients (Adverse events; [6]): 2 (7.4) n (%)
Anaemia grade 3, number of patients (Adverse events; [6]): 4 (14.8) n (%)
Anaemia grade 4, number of patients (Adverse events; [6]): 2 (7.4) n (%)
Decreased appetite grade 3, number of patients (Adverse events; [6]): 1 (3.7) n (%)
Dizziness grade 3, number of patients (Adverse events; [6]): 1 (3.7) n (%)
Dyspnoea grade 3, number of patients (Adverse events; [6]): 1 (3.7) n (%)
Fatigue grade 3, number of patients (Adverse events; [6]): 2 (7.4) n (%)
Febrile neutropenia grade 3, number of patients (Adverse events; [6]): 1 (3.7) n (%)
Hypokalaemia grade 3, number of patients (Adverse events; [6]): 2 (7.4) n (%)
Ileus grade 3, number of patients (Adverse events; [6]): 2 (7.4) n (%)
Infection grade 3, number of patients (Adverse events; [6]): 2 (7.4) n (%)
Leukopenia grade 3, number of patients (Adverse events; [6]): 1 (3.7) n (%)
Leukopenia grade 4, number of patients (Adverse events; [6]): 1 (3.7) n (%)
Neutropenia grade 3, number of patients (Adverse events; [6]): 2 (7.4) n (%)
Neutropenia grade 4, number of patients (Adverse events; [6]): 3 (11.1) n (%)
Pain grade 3, number of patients (Adverse events; [6]): 2 (7.4) n (%)
Rash grade 3, number of patients (Adverse events; [6]): 1 (3.7) n (%)
Thrombocytopenia grade 3, number of patients (Adverse events; [6]): 2 (7.4) n (%)
Upper GI haemorrhage grade 3, number of patients (Adverse events; [6]): 2 (7.4) n (%)
Vomiting grade 3, number of patients (Adverse events; [6]): 1 (3.7) n (%)
partial responses in the study (advanced solid tumours; 59 treated patients, both schedules): two pre-treated patients; also recorded: Two partial responses
duration of stable disease, individual patient (advanced solid tumours; bladder urothelial cancer with lymph node metastasis, 50 mg schedule B): > 8 months
patients with stable disease as best overall response (advanced solid tumours; overall, both schedules): 26 (44.1%) patients (%)
patients with stable disease as best overall response (advanced solid tumours; schedule A): 14 (43.8%) patients (%)
median PFS (advanced solid tumours; schedule A): 49 days
patients with stable disease as best overall response (advanced solid tumours; schedule B): 12 (44.4%) patients (%)
median PFS (advanced solid tumours; schedule B): 56 days
best response of individual patient (advanced solid tumours; ureteral urothelial carcinoma (wild-type FGFR3), 350 mg schedule A, two courses): partial response
